Measurements reported in PMC2859510 (The Journal of Biological Chemistry, 2010).
pIC50: −log10 of the molar value. “Also recorded” adds a separate entry of the source. Where no end group is shown, it is not given here.

Key:
[1] = target: GST-NEMO-(2–200) (UniProt Q9Y6K9); test: AlphaScreen or HTRF
[2] = tested on: IL-1β-stimulated RASF; test: IL-1β-induced IL-6 production in RASF; type: cell-based, patients with rheumatoid arthritis; conditions: pretreated 2 h, 1 ng/ml IL-1β 18 h, 1% serum, IKK-2 11-mer
Method in brief: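 Fibroblasts were grown in high-glucose DMEM with 15% defined bovine serum and 50 μg/ml gentamicin. They were seeded at 1.5 × 10^4 cells/well, attached overnight, then moved to DMEM with 1% serum. Cells got rising peptide doses for 2 h, then 1 ng/ml IL-1β for 18 h. Secreted IL-6 was read by MSD, IC50 fitted, and viability checked by Alamar Blue. Data are % of stimulated cells, mean ± S.D. of ≥3 determinations.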

[3] = target: GST-NEMO-(2–200) and IKK-2-FLAG (Homo sapiens, UniProt Q9Y6K9); test: Alphascreen binding assay, recombinant NEMO and IKK-2; conditions: pH 7.4, read-out: inhibition of NEMO-IKK-2 interaction at 100 μM, Alphascreen
Chain of GST-NEMO-(2–200) and IKK-2-FLAG (Q9Y6K9 2-200): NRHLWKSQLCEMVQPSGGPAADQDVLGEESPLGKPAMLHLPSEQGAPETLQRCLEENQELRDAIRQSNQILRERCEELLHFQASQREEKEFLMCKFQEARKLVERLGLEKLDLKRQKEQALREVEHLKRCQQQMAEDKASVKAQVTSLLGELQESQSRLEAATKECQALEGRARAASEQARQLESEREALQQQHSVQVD
Method in brief: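 GST-NEMO-(2–200) (2 nM) and C-terminal FLAG-tagged full-length IKK-2 (2 nM) were incubated 30 min at room temperature in buffer containing 50 mM HEPES pH 7.4, 0.01% BSA, 0.0005% Tween 20 and 1 mM DTT. Unlabeled competitor peptides were titrated in for 30 min. Glutathione donor and anti-FLAG acceptor beads were added, overnight at room temperature, then Alphascreen read. Mean ± S.E. of four independent experiments.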

[4] = tested on: NF-κB reporter gene; conditions: proinflammatory stimuli (TNF-α); cited from earlier work
[5] = tested on: IRAK-1, TAK-1, IκBα, p65; test: NF-κB signaling intermediates in IL-1β-stimulated RASF; type: cell-based, patients with rheumatoid arthritis; conditions: then 1 ng/ml IL-1β 10 min; for IRAK-1 fate (disappearance of band) / TAK-1 phosphorylation: 30 min
Method in brief: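 Fibroblasts were given peptide for 30 min, then 1 ng/ml IL-1β for 10 min at 37 °C. Lysis used Tris pH 7.6 / NaCl / 0.5% NP-40 buffer with protease and phosphatase inhibitors, with protein measured by Bradford. Blots were run by SDS-PAGE and PVDF transfer, with primary Abs 2 h at 25 °C (anti-IRAK-1, anti-phospho-TAK-1, anti-p65) and secondary Ab 1 h. Tubulin served as loading control.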

[6] = tested on: NEMO-IKK-2 interactions; test: In situ proximity ligation assay, NEMO-IKK-2 interactions in RASF; type: cell-based, patients with rheumatoid arthritis; conditions: data not shown
Method in brief: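 RASF on culture slides (2.5 × 10^4 cells/well, DMEM 10% FBS, overnight 37 °C) were moved to serum-free DMEM with 1% DMSO or test compound for 30 min. Cells were fixed (4% paraformaldehyde), permeabilized (0.1% Triton X-100), and blocked. They were then incubated overnight at 4 °C with anti-NEMO plus anti-IKK-2 Abs, then with oligonucleotide-linked probes (1 h, 37 °C), followed by ligation and amplification. Counterstained with Hoechst and imaged at ×20; signals/cell averaged per image.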

[7] = tested on: LPS-stimulated PBMC; test: LPS-induced TNF-α and IL-6 production in PBMC; type: cell-based, human; conditions: pretreated 2 h, 10 ng/ml LPS 18 h, IKK-2 11-mer, Fig. 1A/data not shown
Method in brief: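 PBMC were Ficoll-isolated from heparinized healthy-donor blood and kept in DMEM with 5% endotoxin-free FBS and pen/strep. They were plated at 2.5 × 10^5 cells/well and given rising peptide doses for 2 h. Then 10 ng/ml LPS or vehicle was added for 18 h, at 1% DMSO final. TNF-α and IL-6 were read by MSD, IC50 fitted, and viability checked by Alamar Blue. Data are % of LPS-stimulated cells, mean ± S.D.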

[8] = tested on: NEMO-IKK-2 complex; test: Immunoprecipitation of the IKK complex with anti-NEMO from RASF; type: cell-based, patients with rheumatoid arthritis; conditions: 150 μM WT or mutant peptide, 30 min, then 1 ng/ml IL-1β 10 min; IKK-2 11-mer
Method in brief: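 Fibroblasts were given 150 μM WT or mutant peptide for 30 min, then 1 ng/ml IL-1β for 10 min at 37 °C. Cells were lysed in 20 mM Tris pH 7.6, 150 mM NaCl, 0.5% NP-40, PMSF, protease and phosphatase inhibitors. From 50 μg lysate, the complex was pulled down with anti-NEMO mAb for 1 h, then Protein A beads for 1 h. Precipitates and inputs were blotted under reducing SDS-PAGE and read by infrared imaging. Runs were repeated 2–4 times.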

[9] = tested on: unstimulated RASF; test: Basal IL-6 production in RASF; type: cell-based, patients with rheumatoid arthritis; conditions: pretreated 2 h, vehicle 18 h, IKK-2 11-mer
Method in brief: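 Commercial RASF were seeded at 1.5 × 10^4 cells/well in high-glucose DMEM with 15% defined bovine serum and 50 μg/ml gentamicin, attached overnight, then switched to DMEM with 1% serum. Cells were pretreated 2 h with increasing test compound concentrations, then given vehicle for 18 h. Secreted IL-6 was measured by MSD; cytotoxicity by Alamar Blue. Expressed as % of untreated cells; mean ± S.D., ≥3 determinations.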

[10] = tested on: IKK-2 (Ser^181); IκBα; type: cell-based, patients with rheumatoid arthritis; conditions: RASF, peptide 1 h before 1 ng/ml IL-1β 10 min; IKK-2 11-mer
Method in brief: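 Rheumatoid arthritis synovial fibroblasts were exposed to peptide for 1 h, then to 1 ng/ml IL-1β for 10 min. The same lysates also served the kinase assay. Proteins were separated by SDS-PAGE and transferred to PVDF. Membranes were probed 2 h at 25 °C with anti-phospho-IKK-1(Ser180)/IKK-2(Ser181) or anti-IκBα, then with secondary Ab for 1 h. Bands were read by infrared imaging.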

[11] = tested on: unstimulated PBMC; test: Basal TNF-α and IL-6 production in PBMC; type: cell-based, human; conditions: pretreated 2 h, vehicle 18 h, IKK-2 11-mer
Method in brief: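 Human PBMC from heparinized healthy-donor blood were isolated by Ficoll, plated at 2.5 × 10^5 cells/well in DMEM with 5% endotoxin-free FBS and penicillin/streptomycin. Cells were pretreated 2 h with increasing test compound concentrations, then given vehicle for 18 h (1% DMSO final). TNF-α and IL-6 were measured by MSD; cytotoxicity by Alamar Blue. Expressed as % of untreated cells; mean ± S.D., ≥3 determinations.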

[12] = tested on: bovine nasal cartilage explant cultures; type: cell-based; conditions: data not shown
[13] = tested on: NF-κB reporter gene; conditions: cited from earlier work
[14] = target: GST-NEMO-(2–200) and biotinylated IKK-1/2 chimeric 44-mer peptide (Homo sapiens, UniProt Q9Y6K9); test: Time-resolved FRET binding assay
Chain of GST-NEMO-(2–200) and biotinylated IKK-1/2 chimeric 44-mer peptide (Q9Y6K9 2-200, change not shown): as the sequence (Q9Y6K9 2-200) above

[15] = tested on: IKK complex; test: Native PAGE / Western blot: release of IKK-2 from an IKK complex in RASF; type: cell-based, patients with rheumatoid arthritis; conditions: 30 min peptide, then IL-1β 10 min, IKK-2 11-mer
[16] = target: NEMO-(2-200) (UniProt Q9Y6K9); test: fluorescence polarisation
Chain of NEMO-(2-200) (Q9Y6K9 2-200): as above

Chain of GST-NEMO-(2–200) (Q9Y6K9 2-200): as above

| Substance | pIC50 [1] | IRAK-1 fate (disappearance of band) [5] | TAK-1 phosphorylation [5] | IκBα degradation (30 min pretreatment) [5] | basal IL-6 production, RASF [9] | IKK-2 phosphorylation at Ser^181 [10] | IκBα degradation [10] | basal cytokine production (TNF-α and IL-6), PBMC [11] | cytokine-induced release of glycosaminoglycans [12] | other results |
| --- | --- | --- | --- | --- | --- | --- | --- | --- | --- | --- |
| Antennapedia homeodomain-conjugated IKK-2 11-mer NBD peptide (WT) | < 4.00 | – | – | – | – | – | – | – | – | percent inhibition at 100 μM [1]: 40% |
| DRQIKIWFQNRRMKWKKTALDWSWLQTE [WT NBD peptides] | – | no effect | no effect | inhibited IκBα degradation in a concentration-dependent manner | neither WT nor mutant NBD peptides had an inhibitory effect; also recorded: slight increase in basal cytokine production | inhibited | inhibited | neither WT nor mutant NBD peptides had an inhibitory effect; also recorded: slight increase in basal cytokine production | inhibited | IL-1β-induced IL-6 production [2]: completely blocked; inhibition at 100 µM [3]: 40%; NF-κB reporter gene activity, stimulated [4]: inhibited NF-κB reporter gene activity; NEMO-IKK-2 interactions (PLA), unstimulated [6]: inhibited NEMO-IKK-2 interactions in unstimulated cells; LPS-induced production of IL-6 [7]: completely blocked; relative concentration of IKK-2 in the immunoprecipitated complex [8]: no significant effect; NF-κB reporter gene activity, basal [13]: did not inhibit basal reporter gene activity |
| PAKKSEELVAEAHNLCTLLENAIQDTVREQDQSFTALDWSWLQTE [IKK-2 45-mer] | – | – | – | – | – | – | – | – | – | pIC50 [14]: 8.15 to 9.00 |
| TALDASALQTE [mutant NBD peptides] | – | failed | failed | failed to protect IκBα from degradation | neither WT nor mutant NBD peptides had an inhibitory effect | WT but not mutant NBD peptides inhibited | WT but not mutant NBD peptides inhibited | neither WT nor mutant NBD peptides had an inhibitory effect | WT but not mutant NBD peptides inhibited | release of IKK-2 from IKK complex, IL-1β-treated [15]: WT but not mutant NBD peptides led to the appearance of an IKK-2 band distinct from the complex; also recorded: WT but not mutant NBD peptides resulted in the release of IKK-2 |
| IKK-2 45-mer mutant (W739A and W741A) (peptide) | < 6.00 | – | – | – | – | – | – | – | – | pIC50 [16]: < 6.00 |
